{
  "source": "ChEMBL document CHEMBL4052629",
  "about": "“Scutellarin derivatives as apoptosis inducers: Design, synthesis and biological evaluation” (Eur J Med Chem, 2017)",
  "key": {"HepG2 [1]": {"tested_on": "HepG2", "experiment": "Induction of apoptosis in human HepG2 cells assessed as reduction in adherent cells at 0.3 to 0.6 uM after 48 hrs by Hoechst 33258 staining-based fluorescent microscopic analysis", "format": "functional, cell-based", "summary_of_the_method": "(§1)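 HepG2 cells on sterile cover slips in 6-well plates exposed to 0, 0.3, 0.6 or 1.2 μM, or vehicle, for 48 h. Fixed in 4% paraformaldehyde for 10 min, PBS-washed, stained with Hoechst 33258 for 5 min. Nuclear morphology and adherent cell number viewed at 350 nm excitation / 460 nm emission. Non-treated cells served as control.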"}, "HepG2 [2]": {"tested_on": "HepG2", "experiment": "Induction of apoptosis in human HepG2 cells assessed as reduction in mitochondrial membrane potential at 0.3 uM after 48 hrs by JC-1 staining-based flow cytometric analysis (reference value: 1.6%)", "format": "functional", "set-up": "scale not given: the % may be the effect or the level left", "summary_of_the_method": "(§2)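 HepG2 cells cultured overnight, then incubated in triplicate with 0, 0.3, 0.6 or 1.2 μM, or vehicle, for 48 h. Stained with the cationic dye JC-1. Flow cytometry gave the percentage of cells with healthy versus collapsed mitochondrial membrane potential.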"}, "HepG2 [3]": {"tested_on": "HepG2", "experiment": "Induction of apoptosis in human HepG2 cells assessed as reduction in c-IAP1 expression levels at 2 uM after 24 hrs by membrane-based sandwich immunoassay", "format": "functional, cell-based", "summary_of_the_method": "(§3)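 HepG2 cells exposed to 2 μM for 24 h. Proteins extracted per kit protocol. Relative levels of 35 apoptosis-related proteins measured on a human apoptosis antibody array.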"}, "L02 [4]": {"tested_on": "L02", "experiment": "Induction of apoptosis in human LO2 cells assessed as early apoptotic cells at 1.2 uM after 72 hrs by Annexin V-FITC/7-AAD or propidium iodide staining-based flow cytometric analysis (reference value: 3.65%)", "format": "cell-based", "conditions": "l02, 72 h"}, "HepG2 [5]": {"tested_on": "HepG2", "experiment": "Induction of apoptosis in human HepG2 cells assessed as reduction in procaspase-3 expression levels at 2 uM after 24 hrs by membrane-based sandwich immunoassay", "format": "functional, cell-based", "summary_of_the_method": "as §3"}, "HepG2 [6]": {"tested_on": "HepG2", "experiment": "Induction of apoptosis in human HepG2 cells assessed as rupture of cell membrane at 1.2 uM after 48 hrs by Hoechst 33258 staining-based fluorescent microscopic analysis", "format": "functional", "summary_of_the_method": "as §1"}, "HepG2 [7]": {"tested_on": "HepG2", "experiment": "Cell cycle arrest in human HepG2 cells assessed as accumulation at G2/M phase at 0.6 uM after 72 hrs by propidium iodide staining-based flow cytometric analysis (reference value: 21.4%)", "format": "functional", "summary_of_the_method": "(§4)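 Concentrations used were 0, 0.3, 0.6 and 1.2 μM in HepG2 and 0, 0.16, 0.31 and 1.25 μM in PC-3, with untreated cells as control, for 72 h. Cells were trypsinized, washed in PBS, fixed in cold ethanol at 4 °C overnight, then incubated 30 min in PBS containing RNase A and propidium iodide. DNA content was read by flow cytometry to give phase distribution.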"}, "HepG2 [8]": {"tested_on": "HepG2", "experiment": "Induction of apoptosis in human HepG2 cells assessed as viable cells at 0.3 uM after 72 hrs by Annexin V-APC/7-AAD or propidium iodide staining-based flow cytometric analysis (reference value: 90.08%)", "format": "functional", "conditions": "HepG2, 72 h, read-out: Activity"}, "HepG2 [9]": {"tested_on": "HepG2", "experiment": "Induction of apoptosis in human HepG2 cells assessed as reduction in mitochondrial membrane potential at 1.2 uM after 48 hrs by JC-1 staining-based flow cytometric analysis (reference value: 1.6%)", "format": "functional", "set-up": "scale not given: the % may be the effect or the level left", "summary_of_the_method": "as §2"}, "HepG2 [10]": {"tested_on": "HepG2", "experiment": "Induction of apoptosis in human HepG2 cells assessed as necrotic cells at 0.3 uM after 72 hrs by Annexin V-APC/7-AAD or propidium iodide staining-based flow cytometric analysis (reference value: 1.87%)", "format": "functional"}, "HepG2 [11]": {"tested_on": "HepG2", "experiment": "Induction of apoptosis in human HepG2 cells assessed as early apoptotic cells at 0.3 uM after 72 hrs by Annexin V-APC/7-AAD or propidium iodide staining-based flow cytometric analysis (reference value: 1.87%)", "format": "functional"}, "HepG2 [12]": {"tested_on": "HepG2", "experiment": "Induction of apoptosis in human HepG2 cells assessed as cell shrinkage at 0.3 to 0.6 uM after 48 hrs by Hoechst 33258 staining-based fluorescent microscopic analysis", "format": "functional", "summary_of_the_method": "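HepG2 cells grown on coverslips were treated for 48 h at 0.3, 0.6 or 1.2 μM, then fixed in 4% paraformaldehyde for 10 min. After PBS washes, cells were stained with Hoechst 33258 for 5 min and washed again. Nuclear morphology was examined by fluorescence imaging at 350 nm excitation and 460 nm emission.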"}, "PC-3 [13]": {"tested_on": "PC-3", "experiment": "Induction of apoptosis in human PC3 cells assessed as chromatin condensation at 0.16 to 1.25 uM after 48 hrs by Hoechst 33258 staining-based fluorescent microscopic analysis", "format": "functional, cell-based", "summary_of_the_method": "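PC-3 cells grown on sterile cover slips were exposed to 0, 0.16, 0.31 or 1.25 μM, or vehicle, for 48 h. Then fixed with 4% paraformaldehyde for 10 min, washed twice in PBS, stained with Hoechst 33258 for 5 min and washed again. Nuclei imaged at 350 nm excitation and 460 nm emission.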"}, "PC-3 [14]": {"tested_on": "PC-3", "experiment": "Induction of apoptosis in human PC3 cells assessed as reduction in mitochondrial membrane potential after 48 hrs by JC-1 staining-based flow cytometric analysis", "format": "functional, cell-based", "summary_of_the_method": "(§5)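 After overnight culture, PC-3 cells were treated in triplicate with 0, 0.16, 0.31 or 1.25 μM, or vehicle, for 48 h. They were then loaded with JC-1, and the proportion with depolarized mitochondrial membrane potential was counted by flow cytometry.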"}, "PC-3 [15]": {"tested_on": "PC-3", "experiment": "Induction of apoptosis in human PC3 cells assessed as necrotic cells at 0.16 uM after 72 hrs by Annexin V-APC/7-AAD or propidium iodide staining-based flow cytometric analysis (reference value: 2.43%)", "format": "functional"}, "PC-3 [16]": {"tested_on": "PC-3", "experiment": "Cell cycle arrest in human PC3 cells assessed as accumulation at G2/M phase at 1.25 uM after 72 hrs by propidium iodide staining-based flow cytometric analysis (reference value: 10.19%)", "format": "functional", "summary_of_the_method": "as §4"}, "PC-3 [17]": {"tested_on": "PC-3", "experiment": "Induction of apoptosis in human PC3 cells assessed as reduction in mitochondrial membrane potential at 1.25 uM after 48 hrs by JC-1 staining-based flow cytometric analysis (reference value: 1.86%)", "format": "functional", "set-up": "scale not given: the % may be the effect or the level left", "summary_of_the_method": "as §5"}, "PC-3 [18]": {"tested_on": "PC-3", "experiment": "Induction of apoptosis in human PC3 cells assessed as late apoptotic cells at 0.31 uM after 72 hrs by Annexin V-APC/7-AAD or propidium iodide staining-based flow cytometric analysis (reference value: 4.74%)", "format": "functional"}, "L02 [19]": {"tested_on": "L02", "experiment": "Induction of apoptosis in human LO2 cells assessed as necrotic cells at 1.25 uM after 72 hrs by Annexin V-FITC/7-AAD or propidium iodide staining-based flow cytometric analysis (reference value: 1.99%)", "format": "cell-based", "conditions": "l02, 72 h"}, "PC-3 [20]": {"tested_on": "PC-3", "experiment": "Cell cycle arrest in human PC3 cells assessed as accumulation at S phase at 0.31 uM after 72 hrs by propidium iodide staining-based flow cytometric analysis (reference value: 36.46%)", "format": "functional", "summary_of_the_method": "as §4"}, "PC-3 [21]": {"tested_on": "PC-3", "experiment": "Cell cycle arrest in human PC3 cells assessed as accumulation at G2/M phase at 0.16 uM after 72 hrs by propidium iodide staining-based flow cytometric analysis (reference value: 10.19%)", "format": "functional", "summary_of_the_method": "as §4"}, "PC-3 [22]": {"tested_on": "PC-3", "experiment": "Induction of apoptosis in human PC3 cells assessed as reduction in mitochondrial membrane potential at 0.16 uM after 48 hrs by JC-1 staining-based flow cytometric analysis (reference value: 1.86%)", "format": "functional", "set-up": "scale not given: the % may be the effect or the level left", "summary_of_the_method": "as §5"}, "PC-3 [23]": {"tested_on": "PC-3", "experiment": "Induction of apoptosis in human PC3 cells assessed as late apoptotic cells at 0.16 uM after 72 hrs by Annexin V-APC/7-AAD or propidium iodide staining-based flow cytometric analysis (reference value: 4.74%)", "format": "functional"}, "PC-3 [24]": {"tested_on": "PC-3", "experiment": "Induction of apoptosis in human PC3 cells assessed as viable cells at 1.25 uM after 72 hrs by Annexin V-APC/7-AAD or propidium iodide staining-based flow cytometric analysis (reference value: 88.74%)", "format": "functional", "conditions": "PC-3, 72 h, read-out: Activity"}},
  "note": "Calls of active or inactive are those of the source. No cut-off for these calls is given here.",
  "data": [
    {"smiles": "O=C(NCCCOc1no[n+]([O-])c1S(=O)(=O)c1ccccc1)[C@H]1O[C@@H](Oc2cc3oc(-c4ccc(OCc5ccccc5)cc4)cc(=O)c3c(O)c2OCc2ccccc2)[C@H](O)[C@@H](O)[C@@H]1O", "values": [
      {"measurement": "Activity", "setting": "HepG2 [1]", "value": "Active"},
      {"measurement": "Activity", "setting": "HepG2 [2]", "value": 15.14, "unit": "%"},
      {"measurement": "Activity", "setting": "HepG2 [3]", "value": "Active"},
      {"measurement": "Activity", "setting": "L02 [4]", "value": 14.2, "unit": "%"},
      {"measurement": "Activity", "setting": "HepG2 [5]", "value": "Active"},
      {"measurement": "Activity", "setting": "HepG2 [6]", "value": "Active"},
      {"measurement": "Activity", "setting": "HepG2 [7]", "value": 17.54, "unit": "%"},
      {"measurement": "viability at 0.3 µM", "setting": "HepG2 [8]", "value": 79.6, "unit": "%"},
      {"measurement": "Activity", "setting": "HepG2 [9]", "value": 58.47, "unit": "%"},
      {"measurement": "Activity", "setting": "HepG2 [10]", "value": 3.85, "unit": "%"},
      {"measurement": "Activity", "setting": "HepG2 [11]", "value": 3.04, "unit": "%"},
      {"measurement": "Activity", "setting": "HepG2 [12]", "value": "Active"}
    ]},
    {"smiles": "COc1ccc(-c2cc(=O)c3c(O)c(OC)c(O[C@@H]4O[C@H](C(=O)NCCOc5no[n+]([O-])c5S(=O)(=O)c5ccccc5)[C@@H](O)[C@H](O)[C@H]4O)cc3o2)cc1", "values": [
      {"measurement": "Activity", "setting": "PC-3 [13]", "value": "Active"},
      {"measurement": "Activity", "setting": "PC-3 [14]", "value": "Dose-dependent effect"},
      {"measurement": "Activity", "setting": "PC-3 [15]", "value": 4.42, "unit": "%"},
      {"measurement": "Activity", "setting": "PC-3 [16]", "value": 9.1, "unit": "%"},
      {"measurement": "Activity", "setting": "PC-3 [17]", "value": 61.01, "unit": "%"},
      {"measurement": "Activity", "setting": "PC-3 [18]", "value": 22.46, "unit": "%"},
      {"measurement": "Activity", "setting": "L02 [19]", "value": 1.32, "unit": "%"},
      {"measurement": "Activity", "setting": "PC-3 [20]", "value": 43.3, "unit": "%"},
      {"measurement": "Activity", "setting": "PC-3 [21]", "value": 11.62, "unit": "%"},
      {"measurement": "Activity", "setting": "PC-3 [22]", "value": 17.9, "unit": "%"},
      {"measurement": "Activity", "setting": "PC-3 [23]", "value": 12.75, "unit": "%"},
      {"measurement": "viability at 1.25 µM", "setting": "PC-3 [24]", "value": 36.3, "unit": "%"}
    ]}
  ]
}
